ChEMBL document CHEMBL4219066, “Identification and Mitigation of Reactive Metabolites of 2-Aminoimidazole-Containing Microsomal Prostaglandin E Synthase-1 Inhibitors Terminated Due to Clinical Drug-Induced Liver Injury” (J Med Chem, 2018)
Values belong to the compound of their own block, whether it stands above or below them.

Key:
[1] = In vivo drug level in human urine treated with LY3031207 by HPLC-MS analysis; type: ADME, organism-based
[2] = Drug level in rat hepatocytes treated with LY3031207 at 2 uM after 4 hrs by LC-MS/MS analysis; type: ADME, cell-based, Hepatocyte
[3] = Drug level in human hepatocytes treated with LY3031207 at 2 uM after 4 hrs by LC-MS/MS analysis; type: ADME, cell-based, Hepatocyte
[4] = Drug level in dog hepatocytes treated with LY3031207 at 2 uM after 4 hrs by LC-MS/MS analysis; type: ADME, cell-based, Canis lupus familiaris, Hepatocyte
[5] = In vivo drug level in human plasma treated with LY3031207 by HPLC-MS analysis; type: ADME, organism-based
[6] = In vivo drug level in human urine treated with LY3023703 by HPLC-MS analysis; type: ADME, organism-based
[7] = Drug level in human hepatocytes treated with LY3023703 at 2 uM after 4 hrs by LC-MS/MS analysis; type: ADME, cell-based, Hepatocyte
[8] = Drug level in rat hepatocytes treated with LY3023703 at 2 uM after 4 hrs by LC-MS/MS analysis; type: ADME, cell-based, Hepatocyte
[9] = In vivo drug level in human plasma treated with LY3023703 by HPLC-MS analysis; type: ADME, organism-based
[10] = Drug level in Beagle dog plasma treated with LY3023703 at 300 to 600 mg/kg, po measured after 2 hrs post dose by LC/MS analysis; type: ADME, organism-based, Canis lupus familiaris; conditions: in vivo
[11] = Drug level in rat hepatocytes treated with 2-(Difluoromethyl)-N-(4-methyl-5-(4-(trifluoromethyl)-phenyl)-1H-imidazol-2-yl)-5-(pivalamidomethyl)nicotinamide at 2 uM after 4 hrs by LC-MS/MS analysis; type: ADME, cell-based, Hepatocyte
[12] = Drug level in dog hepatocytes treated with 2-(Difluoromethyl)-N-(4-methyl-5-(4-(trifluoromethyl)-phenyl)-1H-imidazol-2-yl)-5-(pivalamidomethyl)nicotinamide at 2 uM after 4 hrs by LC-MS/MS analysis; type: ADME, cell-based, Canis lupus familiaris, Hepatocyte
[13] = Drug level in human hepatocytes treated with 2-(Difluoromethyl)-N-(4-methyl-5-(4-(trifluoromethyl)-phenyl)-1H-imidazol-2-yl)-5-(pivalamidomethyl)nicotinamide at 2 uM after 4 hrs by LC-MS/MS analysis; type: ADME, cell-based, Hepatocyte
[14] = Drug level in human hepatocytes treated with 2 -Chloro-N-(4,5-dimethyl-1H-imidazol-2-yl)-5-(pivalamidomethyl)benzamide at 2 uM after 4 hrs by LC-MS/MS analysis; type: ADME, cell-based, Hepatocyte
[15] = Drug level in rat hepatocytes treated with 2 -Chloro-N-(4,5-dimethyl-1H-imidazol-2-yl)-5-(pivalamidomethyl)benzamide at 2 uM after 4 hrs by LC-MS/MS analysis; type: ADME, cell-based, Hepatocyte
[16] = Drug level in human hepatocytes treated with 2-Chloro-N-(4-methyl-1H-imidazol-2-yl)-5-(pivalamidomethyl)benzamide at 2 uM after 4 hrs by LC-MS/MS analysis; type: ADME, cell-based, Hepatocyte
[17] = Drug level in rat hepatocytes treated with 2-Chloro-N-(4-methyl-1H-imidazol-2-yl)-5-(pivalamidomethyl)benzamide at 2 uM after 4 hrs by LC-MS/MS analysis; type: ADME, cell-based, Hepatocyte
[18] = Drug level in dog hepatocytes treated with LY3023703 at 2 uM after 4 hrs by LC-MS/MS analysis; type: ADME, cell-based, Canis lupus familiaris, Hepatocyte
[19] = Drug metabolism in rat hepatocytes assessed as 2-(2-chloro-5-(pivalamidomethyl)benzamido)-1H-imidazole-4-carboxylic acid formation at 2 uM after 4 hrs by LC-MS/MS analysis; type: ADME, cell-based, Hepatocyte
[20] = Drug metabolism in human hepatocytes assessed as 2-(2-chloro-5-(pivalamidomethyl)benzamido)-1H-imidazole-4-carboxylic acid formation at 2 uM after 4 hrs by LC-MS/MS analysis; type: ADME, cell-based, Hepatocyte
[21] = Drug level in human hepatocytes treated with 2-(2-Chloro-5-(pivalamidomethyl)benzamido)-N-phenyl-1Himidazole-4-carboxamide at 2 uM after 4 hrs by LC-MS/MS analysis; type: ADME, cell-based, Hepatocyte
[22] = Drug level in rat hepatocytes treated with 2-(2-Chloro-5-(pivalamidomethyl)benzamido)-N-phenyl-1Himidazole-4-carboxamide at 2 uM after 4 hrs by LC-MS/MS analysis; type: ADME, cell-based, Hepatocyte
[23] = Drug level in human liver microsomes treated with 2-Chloro-N-(4-methyl-1H-imidazol-2-yl)-5-(pivalamidomethyl)benzamide at 2 uM after 0.5 hrs in presence of 1:1 ratio of unlabeled GSH and [glycine 13C2,15N]-labelled GSH by HPLC-MS analysis; type: ADME, microsome
Method in brief: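 Glutathione-trapping incubation in human liver microsomes fortified with GSH to capture reactive intermediates. Metabolites and GSH adducts were identified by MS.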

SMILES: CC(C)(C)C(=O)NCc1ccc(Cl)c(C(=O)Nc2nc(O)c[nH]2)c1
- Drug metabolism [1]: Metabolite_Detected
- Drug metabolism [2]: Metabolite_Detected
- Drug metabolism [3]: Metabolite_Detected
- Drug metabolism [4]: Metabolite_Detected
- Drug metabolism [5]: Metabolite_Detected

SMILES: CC(C)(C)C(=O)NCc1cnc(C(F)F)c(C(=O)NC(=N)N)c1
- Drug metabolism [11]: Metabolite_Detected
- Drug metabolism [12]: Metabolite_Detected
- Drug metabolism [13]: Metabolite_Detected

SMILES: CC(C)(C)C(=O)NCc1ccc(Cl)c(C(=O)NC(=N)N)c1
- Drug metabolism [14]: Metabolite_Detected
- Drug metabolism [1]: Metabolite_Detected
- Drug metabolism [15]: Metabolite_Detected
- Drug metabolism [16]: Metabolite_Detected
- Drug metabolism [17]: Metabolite_Detected
- Drug metabolism [5]: Metabolite_Detected

SMILES: CC(=O)Nc1nc(C)c(-c2ccc(C(F)(F)F)cc2)[nH]1
- Drug metabolism [10]: Metabolite_Detected

SMILES: CC(C)(CO)C(=O)NCc1ccc(Cl)c(C(=O)Nc2ncc[nH]2)c1
- Drug metabolism [1]: Metabolite_Detected
- Drug metabolism [2]: Metabolite_Detected
- Drug metabolism [3]: Metabolite_Detected
- Drug metabolism [4]: Metabolite_Detected
- Drug metabolism [5]: Metabolite_Detected

SMILES: Cc1nc(NC(=O)c2cc(CNC(=O)C(C)(C)O)cnc2C(F)F)[nH]c1-c1ccc(C(F)(F)F)cc1
- Drug metabolism [18]: Metabolite_Detected
- Drug metabolism [6]: Metabolite_Detected
- Drug metabolism [7]: Metabolite_Detected
- Drug metabolism [8]: Metabolite_Detected
- Drug metabolism [9]: Metabolite_Detected
- Drug metabolism [10]: Metabolite_Detected

SMILES: CC(C)(C)C(=O)NCc1ccc(Cl)c(C(=O)Nc2nc(CO)c[nH]2)c1
- Drug metabolism [16]: Metabolite_Detected
- Drug metabolism [19]: Metabolite_Detected
- Drug metabolism [17]: Metabolite_Detected
- Drug metabolism [20]: Metabolite_Detected

SMILES: CC(C)(CO)C(=O)NCc1ccc(Cl)c(C(=O)Nc2nc(C(=O)Nc3ccccc3)c[nH]2)c1
- Drug metabolism [21]: Metabolite_Detected
- Drug metabolism [22]: Metabolite_Detected

SMILES: Cc1nc(NC(=O)c2cc(CNC(=O)C(C)(C)CO)ccc2Cl)[nH]c1C
- Drug metabolism [14]: Metabolite_Detected
- Drug metabolism [15]: Metabolite_Detected

SMILES: Cc1c[nH]c(NC(=O)c2cc(CNC(=O)C(C)(C)CO)ccc2Cl)n1
- Drug metabolism [16]: Metabolite_Detected
- Drug metabolism [17]: Metabolite_Detected

SMILES: Cc1[nH]c(NC(=O)c2cc(CNC(=O)C(C)(C)C)ccc2Cl)nc1CO
- Drug metabolism [14]: Metabolite_Detected
- Drug metabolism [15]: Metabolite_Detected

SMILES: CC(C)(C)C(=O)NCc1ccc(Cl)c(C(=O)O)c1
- Drug metabolism [21]: Metabolite_Detected
- Drug metabolism [22]: Metabolite_Detected

SMILES: CC(C)(C)C(=O)NCc1ccc(Cl)c(C(=O)Nc2nc(CSC[C@H](NC(=O)CC[C@H](N)C(=O)O)C(=O)NCC(=O)O)c[nH]2)c1
- Drug metabolism [23]: Metabolite_Detected

SMILES: CC(C)C(=O)NCc1cnc(C(F)F)c(C(=O)NC(=N)N)c1
- Drug metabolism [18]: Metabolite_Detected
- Drug metabolism [6]: Metabolite_Detected
- Drug metabolism [7]: Metabolite_Detected
- Drug metabolism [8]: Metabolite_Detected

The next lines start with the values.

- Drug metabolism [6]: Metabolite_Detected
- Drug metabolism [7]: Metabolite_Detected
- Drug metabolism [8]: Metabolite_Detected
- Drug metabolism [9]: Metabolite_Detected
- Drug metabolism [10]: Metabolite_Detected
SMILES: Cc1nc(NC(=O)c2cc(CNC(=O)C(C)CO)cnc2C(F)F)[nH]c1-c1ccc(C(F)(F)F)cc1 (configuration not stated)

- Drug metabolism [10]: Metabolite_Detected
SMILES: Cc1nc(N[C@@H]2O[C@H](C(=O)O)[C@@H](O)[C@H](O)[C@H]2O)[nH]c1-c1ccc(C(F)(F)F)cc1

- Drug metabolism [7]: Metabolite_Detected
- Drug metabolism [8]: Metabolite_Detected
- Drug metabolism [10]: Metabolite_Detected
SMILES: Cc1nc(N)[nH]c1-c1ccc(C(F)(F)F)cc1

- Drug metabolism [8]: Metabolite_Detected
- Drug metabolism [9]: Metabolite_Detected
SMILES: C=C(C)C(=O)NCc1cnc(C(F)F)c(C(=O)Nc2nc(C)c(-c3ccc(C(F)(F)F)cc3)[nH]2)c1

- Drug metabolism [1]: Metabolite_Detected
- Drug metabolism [2]: Metabolite_Detected
- Drug metabolism [3]: Metabolite_Detected
- Drug metabolism [4]: Metabolite_Detected
SMILES: CC(C)(C)C(=O)NCc1ccc(Cl)c(C(=O)NC2=NC(O)C(O)N2)c1 (configuration not stated)

- Drug metabolism [11]: Metabolite_Detected
- Drug metabolism [12]: Metabolite_Detected
- Drug metabolism [13]: Metabolite_Detected
SMILES: Cc1nc(NC(=O)c2cc(CNC(=O)C(C)(C)CO)cnc2C(F)F)[nH]c1-c1ccc(C(F)(F)F)cc1

- Drug metabolism [23]: Metabolite_Detected
SMILES: CC(C)(C)C(=O)NCc1ccc(Cl)c(C(=O)Nc2nc(CSC[C@H](N)C(=O)NCC(=O)O)c[nH]2)c1

- Drug metabolism [12]: Metabolite_Detected
SMILES: CC(C)(C)C(=O)NCc1cnc(C(F)F)c(C(=O)Nc2nc(CO)c(-c3ccc(C(F)(F)F)cc3)[nH]2)c1

- Drug metabolism [6]: Metabolite_Detected
SMILES: Cc1nc(NC(=O)c2cc(CN)cnc2C(F)F)[nH]c1-c1ccc(C(F)(F)F)cc1

- Drug metabolism [1]: Metabolite_Detected
SMILES: CC(C)(CO)C(=O)NCc1ccc(Cl)c(C(=O)NC(=N)N)c1
